The source made the active and inactive calls. The rule behind the calls is not given here.
How the values were obtained:
[1] = Selectivity ratio of GI50 for human WM3629 cells to GI50 for human A375P cells; format: functional
[2] = (§1) Growth inhibition of human A375P cells by MTT assay; format: functional
How it was run: (§2)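 A375P cells grown in DMEM with 10% FBS and 1% penicillin/streptomycin at 37 °C in 5% CO2. Cells were detached with trypsin-EDTA, seeded at 5×10^3 cells/well and left 24 h. They were then treated with a 12-point three-fold serial dilution. Viability was read by MTT reduction assay as absorbance at 590 nm.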

[3] = (§3) Growth inhibition of human WM3629 cells by MTT assay; format: functional
How it was run: (§4)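 WM3629 cells kept in Tu2% medium. They were seeded at 5×10^3 cells/well, rested 24 h, then exposed to a 12-point three-fold serial dilution. GI50 was taken from an MTT reduction assay read at 590 nm.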

WM3629 = assay: as §3; format: functional; how it was run: as §4
[4] = Growth inhibition of human A375P cells at 8.05 uM by MTT assay relative to total growth; format: functional; settings: read-out: GI
A375P = assay: as §1; format: functional; how it was run: as §2
[5] = Growth inhibition of human A375P cells at 164 uM by MTT assay relative to total growth; format: functional; settings: read-out: GI
[6] = molecular target: Tyrosine-protein kinase Lyn (Homo sapiens) (UniProt P07948); assay: Inhibition of LYN at 10 uM
How it was run: (§5)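 Single-dose panel screen across 30 kinases at 10 µM, run in duplicate; % inhibition reported.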

[7] = molecular target: Receptor-type tyrosine-protein kinase FLT3 (Homo sapiens) (UniProt P36888); assay: Inhibition of human FLT3 at 10 uM; how it was run: as §5
[8] = molecular target: Cyclin-dependent kinase 2/cyclin E1 (Homo sapiens) (UniProt P24864+P24941); assay: Inhibition of CDK2/cyclin E at 10 uM; format: protein-complex assay; how it was run: as §5
[9] = molecular target: Proto-oncogene tyrosine-protein kinase ROS (Homo sapiens) (UniProt P08922); assay: Inhibition of ROS at 10 uM; how it was run: as §5
[10] = molecular target: Mitogen-activated protein kinase 1 (Homo sapiens) (UniProt P28482); assay: Inhibition of ERK2 at 10 uM; how it was run: as §5
[11] = molecular target: Serine/threonine-protein kinase mTOR (Homo sapiens) (UniProt P42345); assay: Inhibition of mTOR at 10 uM; how it was run: as §5
[12] = molecular target: Tyrosine-protein kinase SYK (Homo sapiens) (UniProt P43405); assay: Inhibition of SYK at 10 uM; how it was run: as §5
[13] = molecular target: Cyclin-dependent kinase 1/cyclin B1 (Homo sapiens) (UniProt P06493+P14635); assay: Inhibition of CDK1/cyclin B at 10 uM; format: protein-complex assay; how it was run: as §5
[14] = molecular target: Protein kinase C alpha type (Homo sapiens) (UniProt P17252); assay: Inhibition of PKCalpha at 10 uM; how it was run: as §5
[15] = Inhibition of PKA at 10 uM
How it was run: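 Single-concentration screen at 10 µM within a 30-kinase panel, run in duplicate; read-out is percent inhibition of kinase activity.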

[16] = molecular target: RAF proto-oncogene serine/threonine-protein kinase (Homo sapiens) (UniProt P04049); assay: Inhibition of cRAF at 10 uM; how it was run: as §5
[17] = molecular target: Dual specificity mitogen-activated protein kinase kinase 1 (Homo sapiens) (UniProt Q02750); assay: Inhibition of MEK1 at 10 uM; how it was run: as §5
[18] = molecular target: Focal adhesion kinase 1 (Homo sapiens) (UniProt Q05397); assay: Inhibition of human FAK at 10 uM; how it was run: as §5
[19] = molecular target: Tyrosine-protein kinase JAK3 (Homo sapiens) (UniProt P52333); assay: Inhibition of JAK3 at 10 uM; how it was run: as §5
[20] = molecular target: DNA-dependent protein kinase catalytic subunit (Homo sapiens) (UniProt P78527); assay: Inhibition of DNA-PK at 10 uM; how it was run: as §5
[21] = molecular target: ALK tyrosine kinase receptor (Homo sapiens) (UniProt Q9UM73); assay: Inhibition of ALK at 10 uM; how it was run: as §5
[22] = molecular target: Glycogen synthase kinase-3 beta (Homo sapiens) (UniProt P49841); assay: Inhibition of GSK3-beta at 10 uM; how it was run: as §5
[23] = molecular target: Ribosomal protein S6 kinase beta-1 (Homo sapiens) (UniProt P23443); assay: Inhibition of p70S6K at 10 uM; how it was run: as §5
[24] = molecular target: Mitogen-activated protein kinase 8 (Homo sapiens) (UniProt P45983); assay: Inhibition of JNK1 at 10 uM; how it was run: as §5
[25] = molecular target: Cyclin-dependent kinase 5/CDK5 activator 1 (Homo sapiens) (UniProt Q00535+Q15078); assay: Inhibition of CDK5/p25 at 10 uM; format: protein-complex assay; how it was run: as §5
[26] = molecular target: Insulin-like growth factor 1 receptor (Homo sapiens) (UniProt P08069); assay: Inhibition of IGF1R at 10 uM; how it was run: as §5
[27] = molecular target: Epidermal growth factor receptor (Homo sapiens) (UniProt P00533); assay: Inhibition of EGFR at 10 uM; how it was run: as §5
[28] = molecular target: RAC-alpha serine/threonine-protein kinase (Homo sapiens) (UniProt P31749); assay: Inhibition of AKT1 at 10 uM; how it was run: as §5
[29] = molecular target: Serine/threonine-protein kinase Chk1 (Homo sapiens) (UniProt O14757); assay: Inhibition of CHK1 at 10 uM; how it was run: as §5
[30] = molecular target: Proto-oncogene tyrosine-protein kinase Src (Homo sapiens) (UniProt P12931); assay: Inhibition of c-Src at 10 uM; how it was run: as §5
[31] = molecular target: Serine/threonine-protein kinase PAK 4 (Homo sapiens) (UniProt O96013); assay: Inhibition of PAK4 at 10 uM; how it was run: as §5
[32] = molecular target: BDNF/NT-3 growth factors receptor (Homo sapiens) (UniProt Q16620); assay: Inhibition of TrkB at 10 uM; how it was run: as §5
[33] = molecular target: Mitogen-activated protein kinase 14 (Homo sapiens) (UniProt Q16539); assay: Inhibition of p38alpha at 10 uM; how it was run: as §5
[34] = molecular target: Myotonin-protein kinase (Homo sapiens) (UniProt Q09013); assay: Inhibition of DMPK at 10 uM; how it was run: as §5
[35] = molecular target: Macrophage-stimulating protein receptor (Homo sapiens) (UniProt Q04912); assay: Inhibition of RON at 10 uM; how it was run: as §5

Ribosomal protein S6 kinase beta-1 (Homo sapiens), sequence (P23443 whole entry, looked up): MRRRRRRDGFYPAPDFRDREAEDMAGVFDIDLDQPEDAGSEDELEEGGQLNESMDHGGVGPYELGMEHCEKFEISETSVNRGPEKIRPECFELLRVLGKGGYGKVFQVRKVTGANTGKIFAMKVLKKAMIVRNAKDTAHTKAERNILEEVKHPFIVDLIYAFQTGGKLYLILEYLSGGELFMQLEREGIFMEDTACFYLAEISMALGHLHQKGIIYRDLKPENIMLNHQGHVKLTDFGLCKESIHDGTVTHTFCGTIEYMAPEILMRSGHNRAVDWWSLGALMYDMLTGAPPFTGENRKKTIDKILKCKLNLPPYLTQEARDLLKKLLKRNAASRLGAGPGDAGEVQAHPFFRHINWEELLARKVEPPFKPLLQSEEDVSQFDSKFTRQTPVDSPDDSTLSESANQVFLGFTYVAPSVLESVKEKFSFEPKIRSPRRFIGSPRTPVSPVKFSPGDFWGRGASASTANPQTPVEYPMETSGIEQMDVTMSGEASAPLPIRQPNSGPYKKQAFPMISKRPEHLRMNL
BDNF/NT-3 growth factors receptor (Homo sapiens), sequence (Q16620 32-822 limits assumed): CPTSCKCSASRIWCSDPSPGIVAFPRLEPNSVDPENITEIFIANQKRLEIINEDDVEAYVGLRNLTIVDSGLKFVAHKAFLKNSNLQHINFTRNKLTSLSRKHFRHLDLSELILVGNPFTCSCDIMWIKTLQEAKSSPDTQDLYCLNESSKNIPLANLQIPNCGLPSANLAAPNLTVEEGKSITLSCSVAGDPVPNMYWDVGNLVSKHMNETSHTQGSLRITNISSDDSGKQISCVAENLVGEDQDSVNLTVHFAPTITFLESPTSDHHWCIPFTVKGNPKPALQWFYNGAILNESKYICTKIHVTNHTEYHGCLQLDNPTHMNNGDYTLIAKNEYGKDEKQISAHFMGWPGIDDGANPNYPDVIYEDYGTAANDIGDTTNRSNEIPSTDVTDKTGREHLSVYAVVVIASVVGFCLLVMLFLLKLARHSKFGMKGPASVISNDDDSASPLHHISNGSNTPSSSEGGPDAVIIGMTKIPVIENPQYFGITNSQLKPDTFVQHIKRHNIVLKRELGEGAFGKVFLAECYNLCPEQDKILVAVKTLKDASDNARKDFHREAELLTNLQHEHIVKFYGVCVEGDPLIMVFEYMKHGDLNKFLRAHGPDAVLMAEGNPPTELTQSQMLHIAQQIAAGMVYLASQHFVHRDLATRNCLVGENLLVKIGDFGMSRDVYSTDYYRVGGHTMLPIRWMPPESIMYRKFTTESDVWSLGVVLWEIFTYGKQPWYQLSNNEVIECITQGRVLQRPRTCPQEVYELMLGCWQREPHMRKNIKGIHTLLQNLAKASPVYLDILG
RAF proto-oncogene serine/threonine-protein kinase (Homo sapiens), sequence (P04049 whole entry): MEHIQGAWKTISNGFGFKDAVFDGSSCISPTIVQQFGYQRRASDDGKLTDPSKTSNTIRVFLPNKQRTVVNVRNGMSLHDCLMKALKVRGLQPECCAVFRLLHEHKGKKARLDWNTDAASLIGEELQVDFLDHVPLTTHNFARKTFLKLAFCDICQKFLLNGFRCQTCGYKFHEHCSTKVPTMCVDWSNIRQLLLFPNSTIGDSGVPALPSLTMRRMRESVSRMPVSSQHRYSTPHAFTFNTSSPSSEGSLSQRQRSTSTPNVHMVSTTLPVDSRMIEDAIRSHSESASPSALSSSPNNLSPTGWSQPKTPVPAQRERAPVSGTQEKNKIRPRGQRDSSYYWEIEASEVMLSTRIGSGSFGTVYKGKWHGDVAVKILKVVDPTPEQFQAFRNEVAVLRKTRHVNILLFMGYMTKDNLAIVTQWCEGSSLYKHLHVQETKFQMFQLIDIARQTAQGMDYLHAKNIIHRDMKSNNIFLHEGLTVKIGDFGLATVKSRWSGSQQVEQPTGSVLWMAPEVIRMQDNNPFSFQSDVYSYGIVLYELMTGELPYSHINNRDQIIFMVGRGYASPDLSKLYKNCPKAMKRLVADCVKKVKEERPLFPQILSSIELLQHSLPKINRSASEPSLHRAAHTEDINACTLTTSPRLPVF
Serine/threonine-protein kinase Chk1 (Homo sapiens), sequence (O14757 whole entry): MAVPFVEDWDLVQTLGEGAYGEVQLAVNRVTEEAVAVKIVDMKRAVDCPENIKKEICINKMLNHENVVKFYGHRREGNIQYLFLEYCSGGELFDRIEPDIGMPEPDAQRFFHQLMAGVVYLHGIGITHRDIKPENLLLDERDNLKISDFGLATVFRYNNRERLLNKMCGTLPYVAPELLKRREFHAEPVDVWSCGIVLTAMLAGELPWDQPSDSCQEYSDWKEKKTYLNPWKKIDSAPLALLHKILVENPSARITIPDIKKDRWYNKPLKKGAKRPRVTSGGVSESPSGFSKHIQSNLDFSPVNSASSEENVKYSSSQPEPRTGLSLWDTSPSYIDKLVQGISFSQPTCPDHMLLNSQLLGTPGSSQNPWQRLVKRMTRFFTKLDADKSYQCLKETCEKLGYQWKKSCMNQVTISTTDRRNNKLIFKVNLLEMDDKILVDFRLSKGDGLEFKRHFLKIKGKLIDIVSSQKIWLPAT
Myotonin-protein kinase (Homo sapiens), sequence (Q09013 whole entry): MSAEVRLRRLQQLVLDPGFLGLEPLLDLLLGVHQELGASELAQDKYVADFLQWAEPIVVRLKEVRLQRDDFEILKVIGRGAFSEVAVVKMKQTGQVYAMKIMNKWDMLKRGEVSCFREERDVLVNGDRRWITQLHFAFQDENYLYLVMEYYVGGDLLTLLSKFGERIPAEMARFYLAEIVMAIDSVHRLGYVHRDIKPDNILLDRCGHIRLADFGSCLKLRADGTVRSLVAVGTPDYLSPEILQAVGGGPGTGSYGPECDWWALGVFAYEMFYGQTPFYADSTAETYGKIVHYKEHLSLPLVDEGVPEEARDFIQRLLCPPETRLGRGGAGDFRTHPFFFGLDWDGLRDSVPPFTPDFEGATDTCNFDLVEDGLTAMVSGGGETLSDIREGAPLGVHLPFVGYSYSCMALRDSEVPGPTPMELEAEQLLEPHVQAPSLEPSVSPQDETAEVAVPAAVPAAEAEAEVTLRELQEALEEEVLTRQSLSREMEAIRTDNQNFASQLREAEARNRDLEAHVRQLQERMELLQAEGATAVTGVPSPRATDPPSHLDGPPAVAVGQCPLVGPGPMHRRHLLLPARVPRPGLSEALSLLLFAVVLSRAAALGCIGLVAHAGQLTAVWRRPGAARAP
Insulin-like growth factor 1 receptor (Homo sapiens), sequence (P08069 31-736 limits assumed): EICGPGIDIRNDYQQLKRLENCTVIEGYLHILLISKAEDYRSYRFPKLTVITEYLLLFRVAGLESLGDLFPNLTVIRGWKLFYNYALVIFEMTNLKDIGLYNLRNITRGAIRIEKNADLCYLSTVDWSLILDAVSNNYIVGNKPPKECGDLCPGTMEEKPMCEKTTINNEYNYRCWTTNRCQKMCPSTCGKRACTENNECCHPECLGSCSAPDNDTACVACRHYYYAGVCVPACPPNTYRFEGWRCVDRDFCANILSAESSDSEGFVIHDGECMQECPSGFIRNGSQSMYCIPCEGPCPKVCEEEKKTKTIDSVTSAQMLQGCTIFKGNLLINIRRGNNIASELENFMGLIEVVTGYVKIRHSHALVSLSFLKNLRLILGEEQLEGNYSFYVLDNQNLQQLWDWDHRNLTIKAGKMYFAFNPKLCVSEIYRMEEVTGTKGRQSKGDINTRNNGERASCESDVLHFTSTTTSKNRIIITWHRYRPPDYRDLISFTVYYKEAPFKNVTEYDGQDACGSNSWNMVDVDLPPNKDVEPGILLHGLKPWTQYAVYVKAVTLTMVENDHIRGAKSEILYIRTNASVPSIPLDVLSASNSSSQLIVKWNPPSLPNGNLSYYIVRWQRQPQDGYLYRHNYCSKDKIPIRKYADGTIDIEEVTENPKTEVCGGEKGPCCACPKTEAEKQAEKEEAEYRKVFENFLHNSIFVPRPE
Insulin-like growth factor 1 receptor (Homo sapiens), sequence (P08069 741-1367 limits assumed): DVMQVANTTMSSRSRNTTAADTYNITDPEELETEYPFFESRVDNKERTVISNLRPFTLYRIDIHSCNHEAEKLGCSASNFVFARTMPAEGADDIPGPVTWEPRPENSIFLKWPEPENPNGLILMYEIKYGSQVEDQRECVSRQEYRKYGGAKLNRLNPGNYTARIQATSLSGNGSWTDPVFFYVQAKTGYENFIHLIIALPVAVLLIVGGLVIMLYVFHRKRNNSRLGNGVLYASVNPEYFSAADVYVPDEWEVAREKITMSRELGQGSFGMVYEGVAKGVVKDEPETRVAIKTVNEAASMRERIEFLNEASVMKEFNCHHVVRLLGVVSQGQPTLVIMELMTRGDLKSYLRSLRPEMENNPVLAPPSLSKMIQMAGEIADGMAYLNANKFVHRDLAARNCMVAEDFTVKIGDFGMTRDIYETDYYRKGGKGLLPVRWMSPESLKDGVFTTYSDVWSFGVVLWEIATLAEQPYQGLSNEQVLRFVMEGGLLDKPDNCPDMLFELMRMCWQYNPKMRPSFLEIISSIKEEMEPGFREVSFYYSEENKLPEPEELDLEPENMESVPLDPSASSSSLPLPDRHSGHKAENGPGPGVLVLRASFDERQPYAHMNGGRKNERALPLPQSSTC
Serine/threonine-protein kinase PAK 4 (Homo sapiens), sequence (O96013 whole entry, looked up): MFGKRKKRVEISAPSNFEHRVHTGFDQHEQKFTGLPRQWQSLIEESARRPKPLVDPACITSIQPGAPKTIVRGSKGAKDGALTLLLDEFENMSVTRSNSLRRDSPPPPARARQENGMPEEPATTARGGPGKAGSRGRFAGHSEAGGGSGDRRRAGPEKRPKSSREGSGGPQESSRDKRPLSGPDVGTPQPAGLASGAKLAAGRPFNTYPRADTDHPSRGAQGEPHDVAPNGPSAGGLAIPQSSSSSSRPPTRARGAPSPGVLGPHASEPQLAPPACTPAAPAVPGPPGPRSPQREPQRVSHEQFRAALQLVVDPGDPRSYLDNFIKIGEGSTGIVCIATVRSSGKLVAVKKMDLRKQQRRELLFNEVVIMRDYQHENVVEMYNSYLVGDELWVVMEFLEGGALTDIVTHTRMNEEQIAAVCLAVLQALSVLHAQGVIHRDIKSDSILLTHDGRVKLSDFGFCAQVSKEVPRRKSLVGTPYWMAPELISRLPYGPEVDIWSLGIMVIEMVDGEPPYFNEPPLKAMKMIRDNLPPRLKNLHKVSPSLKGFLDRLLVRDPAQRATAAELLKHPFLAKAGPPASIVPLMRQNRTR

## C[C@H](O)CNc1nccc(-n2ccnc2-c2cccc(NC(=O)c3cc(N4CCN(C)CC4)cc(C(F)(F)F)c3)c2)n1
[1]
  RatioGI50: 5
[2]
  GI50: 10.4 µM
[3]
  GI50: 9.13 µM

## C[C@H](O)CNc1nccc(-n2ccnc2C(=O)c2ccc(NC(=O)c3ccc(Cl)c(C(F)(F)F)c3)cc2)n1
[2]
  GI50: 2.51 µM
[3]
  GI50: 1.37 µM

## C[C@H](O)CNc1nccc(-n2ccnc2-c2cccc(NC(=O)c3coc(-c4cc(C(F)(F)F)ccc4Cl)c3)c2)n1
[1]
  RatioGI50: 5
WM3629
  GI50: inactive

## C[C@H](O)CNc1nccc(-n2ccnc2-c2ccc(NC(=O)c3ccc(N4CCOCC4)c(C(F)(F)F)c3)cc2)n1
[2]
  GI50: > 100 µM
[3]
  GI50: > 100 µM

## COc1ccc(-c2cc(C(=O)Nc3ccc(-c4nccn4-c4ccnc(NC[C@H](C)O)n4)cc3)co2)cc1
[2]
  GI50: 8.05 µM
[4]
  inhibition of growth at 8.05 µM: < 66%
[3]
  GI50: > 100 µM

## C[C@H](O)CNc1nccc(-n2ccnc2-c2ccc(NC(=O)Nc3ccc(Cl)c(Cl)c3)cc2)n1
[2]
  GI50: 17.8 µM
[3]
  GI50: 2.45 µM

## C[C@H](O)CNc1nccc(-n2ccnc2-c2ccc(NC(=O)Nc3cccc(Cl)c3)cc2)n1
[2]
  GI50: 3.19 µM
[3]
  GI50: 4.99 µM

## C[C@H](O)CNc1nccc(-n2ccnc2-c2cccc(NC(=O)Nc3cccc(Cl)c3)c2)n1
[1]
  RatioGI50: 5
[2]
  GI50: 85.8 µM
[3]
  GI50: > 100 µM

## C[C@H](O)CNc1nccc(-n2ccnc2-c2cccc(NC(=O)c3cccc(C(F)(F)F)c3)c2)n1
[1]
  RatioGI50: 5
A375P
  GI50: inactive
WM3629
  GI50: inactive

## C[C@H](O)CNc1nccc(-n2ccnc2-c2cccc(NC(=O)c3cc(-c4ccc(Cl)cc4)on3)c2)n1
[1]
  RatioGI50: 5
[5]
  inhibition of growth at 164 µM: < 66%
[2]
  GI50: 164 µM
[3]
  GI50: > 100 µM

## C[C@H](O)CNc1nccc(-n2ccnc2-c2cccc(NC(=O)c3ccc(N4CCOCC4)c(C(F)(F)F)c3)c2)n1
[1]
  RatioGI50: 5
[2]
  GI50: 28.3 µM
[3]
  GI50: 7.37 µM

## C[C@H](O)CNc1nccc(-n2ccnc2-c2ccc(NC(=O)c3cc(N4CCOCC4)cc(C(F)(F)F)c3)cc2)n1
[2]
  GI50: 35.6 µM
[3]
  GI50: 2.25 µM

## C[C@H](O)CNc1nccc(-n2ccnc2-c2cccc(NC(=O)c3ncc(-c4ccncc4)s3)c2)n1
[1]
  RatioGI50: 5
[2]
  GI50: > 100 µM
[3]
  GI50: 13.8 µM

## COc1ccc(-c2cc(C(=O)Nc3cccc(-c4nccn4-c4ccnc(NC[C@H](C)O)n4)c3)co2)cc1
[1]
  RatioGI50: 5
A375P
  GI50: inactive
[3]
  GI50: 22.3 µM

## C[C@H](O)CNc1nccc(-n2ccnc2-c2ccc(NC(=O)Nc3cccc(C(F)(F)F)c3)cc2)n1
[2]
  GI50: 7.19 µM
[3]
  GI50: 12.9 µM

## C[C@H](O)CNc1nccc(-n2ccnc2-c2cccc(NC(=O)Nc3ccc(Cl)c(C(F)(F)F)c3)c2)n1
[1]
  RatioGI50: 5
[2]
  GI50: 58.2 µM
[3]
  GI50: > 100 µM

## C[C@H](O)CNc1nccc(-n2ccnc2-c2ccc(NC(=O)Nc3ccc(Cl)c(C(F)(F)F)c3)cc2)n1
[2]
  GI50: 10.1 µM
[3]
  GI50: 4.43 µM

## C[C@H](O)CNc1nccc(-n2ccnc2-c2ccc(NC(=O)c3coc(-c4cc(C(F)(F)F)ccc4Cl)c3)cc2)n1
[2]
  GI50: 2.23 µM
[3]
  GI50: > 100 µM

## Cc1ccc2nc(NC(=O)Nc3cccc(-c4nccn4-c4ccnc(NC[C@H](C)O)n4)c3)sc2c1
[1]
  RatioGI50: 5
[2]
  GI50: 19.4 µM
[3]
  GI50: 4.54 µM

## C[C@H](O)CNc1nccc(-n2ccnc2-c2ccc(NC(=O)c3cc(-c4ccc(Cl)cc4)on3)cc2)n1
[2]
  GI50: > 100 µM
[3]
  GI50: > 100 µM

## C[C@H](O)CNc1nccc(-n2ccnc2-c2cccc(NC(=O)Nc3ccc(Cl)c(Cl)c3)c2)n1
[1]
  RatioGI50: 5
[2]
  GI50: 5.93 µM
[3]
  GI50: 0.65 µM

## C[C@H](O)CNc1nccc(-n2ccnc2-c2ccc(NC(=O)c3ccc(Cl)c(C(F)(F)F)c3)cc2)n1
[2]
  GI50: 79.2 µM
[3]
  GI50: > 100 µM

## CNC(=O)c1cc(Oc2ccc(NC(=O)Nc3ccc(Cl)c(C(F)(F)F)c3)cc2)ccn1 [SORAFENIB]
[2]
  GI50: 5.58 µM
[3]
  GI50: 0.78 µM

## C[C@H](O)CNc1nccc(-n2ccnc2-c2cccc(NC(=O)Nc3cccc(C(F)(F)F)c3)c2)n1
[1]
  RatioGI50: 5
[2]
  GI50: 19.2 µM
[3]
  GI50: 7.86 µM

## C[C@H](O)CNc1nccc(-n2ccnc2-c2cccc(NC(=O)c3ccc(Cl)c(C(F)(F)F)c3)c2)n1
[6]
  inhibition: 21%
[7]
  inhibition: 82%
[8]
  inhibition: < 0%
[9]
  inhibition: 0.19%
[10]
  inhibition: 10%
[1]
  RatioGI50: 5
[11]
  inhibition: 1.5%
[12]
  inhibition: 13%
[13]
  inhibition: 21%
[14]
  inhibition: 1.1%
[15]
  inhibition: 6.8%
[16]
  inhibition: 99%
[17]
  inhibition: < 0%
[18]
  inhibition: 0%
[2]
  GI50: 4.49 µM
[19]
  inhibition: 0.21%
[20]
  inhibition: 9.4%
[21]
  inhibition: 0.8%
[22]
  inhibition: 14%
[23]
  inhibition: 17%
[24]
  inhibition: < 0%
[25]
  inhibition: 2.4%
[26]
  inhibition: 3.6%
[27]
  inhibition: 1.7%
[28]
  inhibition: 5.1%
[29]
  inhibition: 5.9%
[30]
  inhibition: < 0%
[31]
  inhibition: < 0%
[32]
  inhibition: < 0%
[33]
  inhibition: 89%
[34]
  inhibition: 7.6%
[3]
  GI50: 0.62 µM
[35]
  inhibition: 5%

## Cc1cn(-c2cc(C(=O)Nc3cccc(-c4nccn4-c4ccnc(NC[C@H](C)O)n4)c3)cc(C(F)(F)F)c2)cn1
[1]
  RatioGI50: 5
[2]
  GI50: 6.72 µM
[3]
  GI50: 3.49 µM

## C[C@H](O)CNc1nccc(-n2ccnc2-c2ccc(NC(=O)c3ncc(-c4ccncc4)s3)cc2)n1
[2]
  GI50: 139 µM
[3]
  GI50: > 100 µM

## C[C@H](O)CNc1nccc(-n2ccnc2-c2cccc(NC(=O)Nc3ccc(N4CCOCC4)c(C(F)(F)F)c3)c2)n1
[1]
  RatioGI50: 5
[2]
  GI50: 34.6 µM
[3]
  GI50: 3.28 µM

## C[C@H](O)CNc1nccc(-n2ccnc2C(=O)c2ccc(NC(=O)Nc3ccc(Cl)c(C(F)(F)F)c3)cc2)n1
[2]
  GI50: 9.29 µM
[3]
  GI50: 3.51 µM
